From PubChem BioAssay
14-3-3 Bad inh: inhibitors of 14-3-3 zeta/Bad binding, primary screen, biochemical, TR-FRET, bovine 14-3-3 zeta | 14-3-3 protein zeta/delta (Bos taurus), P63103 | TR-FRET 14-3-3zeta/Dy647-pBad peptide displacement, 1 h | inhibition, % at 21.7 µM | 0.71% of 220,000 active;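 active means inhibition above about 70%, limit read from the data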;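 further: 0% = full 14-3-3 plus peptide FRET controls and 100% = background without 14-3-3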
EBV gp42 block: Epstein-Barr virus gp42 inhibitors, primary screen, biochemical, uHTS, fluorescence polarization | Glycoprotein 42 (Epstein-Barr virus (strain AG876)), Q1HVG2 | Fluorescence polarization binding assay, mP read-out | inhibition, % (tested at 21.74 µM) | 0.42% of 220,000 active | AID 1085, 2008; in the data active means inhibition above about 50%
WT yeast gro inh: growth inhibition of WT strain, primary screen, mitochondrial fusion inhibitor project, WT and mutant strains, chemical genetic | inhibition, % at 10 µM | mitochondrial fusion phenotypic screen | 2.1% of 190,000 active; in the data active means inhibition above about 58%; tested in S. cerevisiae
NCF1 inh: p47phox/p22phox peptide binding inhibitors, primary screen, biochemical, uHTS, NADPH oxidase regulatory subunit. inhibition, % at 24.7 µM. fluorescence polarization, 2 h. Neutrophil cytosol factor 1 (Homo sapiens), P14598. 0.53% of 220,000 active;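 further: 0% = p47phox with labelled peptide and 100% = labelled peptide alone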
Target sequence (P14598 whole entry, looked up): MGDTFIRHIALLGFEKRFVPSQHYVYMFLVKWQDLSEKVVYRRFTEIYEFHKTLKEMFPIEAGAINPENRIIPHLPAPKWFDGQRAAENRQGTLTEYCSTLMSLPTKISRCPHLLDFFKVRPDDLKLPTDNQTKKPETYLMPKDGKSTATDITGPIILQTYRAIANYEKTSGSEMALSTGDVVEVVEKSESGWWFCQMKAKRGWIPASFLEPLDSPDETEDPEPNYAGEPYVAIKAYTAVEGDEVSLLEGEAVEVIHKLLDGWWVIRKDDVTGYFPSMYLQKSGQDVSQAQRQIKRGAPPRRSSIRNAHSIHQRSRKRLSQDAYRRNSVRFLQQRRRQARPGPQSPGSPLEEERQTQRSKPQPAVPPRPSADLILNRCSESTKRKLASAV
eIF4E-4G inh: eIF4E–eIF4G protein interaction inhibitors, primary screen, biochemical, uHTS, TR-FRET, eIF4GI fragment; 0.37% of 220,000 active; AID 782, 2007; inhibition, % at 21.7 µM; Eukaryotic translation initiation factor 4E (Mus musculus) + Eukaryotic translation …; TR-FRET eIF4E-eIF4GI(517-606) binding, 2 h;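 further: 0% = full FRET control wells and 100% = background wells lacking eIF4GI fragment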
RBBP9 inh: human RBBP9 inhibitors, primary screen, biochemical, fluorescence polarization, FP-Rh probe, HTS | Serine hydrolase RBBP9 (Homo sapiens), O75884 | recombinant RBBP9 | inhibition, % at 7.94 µM | 0.2% of 220,000 active | AID 1515, 2009;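 active means inhibition above the campaign mean of all tested compounds plus 3 SD, cut at about 14% in these data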;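 further: plate controls were DMSO wells with RBBP9 for no effect and wells lacking RBBP9 protein for full effect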
Target sequence (O75884 whole entry, looked up): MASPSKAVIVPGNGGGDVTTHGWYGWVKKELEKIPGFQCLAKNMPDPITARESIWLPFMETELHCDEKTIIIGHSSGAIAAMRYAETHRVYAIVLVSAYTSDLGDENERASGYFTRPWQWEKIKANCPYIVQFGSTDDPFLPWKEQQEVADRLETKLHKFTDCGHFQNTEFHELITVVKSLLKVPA
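system = RBBP9 protein | input = RBBP9 at 2.5 µM in dispensed solution, before mixing | measured by = fluorescence polarization (mP), excitation 525 nm, emission 598 nm | incubation = enzyme-compound preincubation 30 min, then probe labeling 45 min, 25 °C | buffer or medium = Tris-NaCl-Pluronic buffer, pH 8.0 | compound = single dose 7.94 µM | also added = FP-Rh probe, 375 nM dispensing solution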
* hit, by the source's call; [ ] = another dose, or the depositor's remark. An excerpt weighted towards active compounds, which were near 3.7% of everything screened.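 How the source made its calls, unless noted: active means inhibition above about 30% (limit read from the data); inactive means the rest.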

Results for COc1ccccc1NC(=O)c1ccc(NC(=O)c2cc3c(s2)CCC3)cc1 ?
14-3-3 Bad inh: 79.2*[fluorescence artefact?]; EBV gp42 block: -4.1; WT yeast gro inh: -3.3; NCF1 inh: -14.6; eIF4E-4G inh: 41.5*; RBBP9 inh: -7.2

Results for COc1cc2[nH]c(=S)nc(NC3CCCC3)c2cc1OC ?
14-3-3 Bad inh: -4.6; EBV gp42 block: -9.0; WT yeast gro inh: 2.5; NCF1 inh: -6.2; eIF4E-4G inh: -5.1; RBBP9 inh: -5.7

How did O=C(N/N=C1/C(=O)c2cccc3cccc1c23)c1ccc(Cl)cc1 do in these assays?
14-3-3 Bad inh: 84.7*[fluorescence artefact?]; EBV gp42 block: 67.0*; WT yeast gro inh: 22.9; NCF1 inh: 48.1*; eIF4E-4G inh: 6.1; RBBP9 inh: -2.0

What do the screens show for `Cc1ccc(N2C(=O)c3cccc4c(N5CCN(C)CC5)ccc(c34)C2=O)c2cccnc12`?
14-3-3 Bad inh: 0.1; EBV gp42 block: 159.3*; WT yeast gro inh: -5.6; NCF1 inh: -24.4; eIF4E-4G inh: 7.6; RBBP9 inh: -7.0

How did CCCOc1ccc(CCC(=O)N/N=C/c2ccncc2)cc1 do in these assays?
14-3-3 Bad inh: -1.7; EBV gp42 block: -7.1; NCF1 inh: 3.2; eIF4E-4G inh: -8.0; RBBP9 inh: -1.1

How did Nc1c(S(=O)(=O)c2ccccc2)c2nc3ccccc3nc2n1Cc1ccco1 do in these assays?
14-3-3 Bad inh: -3.2; EBV gp42 block: 61.7*; WT yeast gro inh: 0.4; NCF1 inh: -74.6; eIF4E-4G inh: -6.1; RBBP9 inh: -11.4

How did CC1CCCC(NC(=O)C2CCC(CNc3c(N4CCCCC4)c(=O)c3=O)CC2)C1C (configuration not stated) do in these assays?
14-3-3 Bad inh: 89.5*; EBV gp42 block: -17.0; NCF1 inh: -2.3; eIF4E-4G inh: 0.5; RBBP9 inh: -9.5

What do the screens show for `O=C(Cc1ccc(Br)cc1)Nc1cccc(Cl)c1`?
14-3-3 Bad inh: 1.1; EBV gp42 block: 11.8; WT yeast gro inh: 18.1; NCF1 inh: -1.9; eIF4E-4G inh: 2.4; RBBP9 inh: -11.0

What do the screens show for `COc1ccc(NC(=O)COc2ccc(C(=O)NC3CCCc4ccccc43)cc2OC)cc1` (configuration not stated)?
14-3-3 Bad inh: -8.3; EBV gp42 block: -27.3; WT yeast gro inh: 5.0; NCF1 inh: -16.4; eIF4E-4G inh: -0.6; RBBP9 inh: -0.9

Results for COc1ccc(Cn2c(O)c(C=Nc3ccccc3)c3ccccc3c2=O)cc1 ?
14-3-3 Bad inh: 0.1; EBV gp42 block: -38.5; WT yeast gro inh: 6.9; NCF1 inh: -137.2; eIF4E-4G inh: -2.5; RBBP9 inh: -7.5

What do the screens show for `CCN(CC)c1ccc(/C=C(/C#N)c2nc3ccc(C)cc3[nH]2)c(OC(C)C)c1`?
14-3-3 Bad inh: -2.0; EBV gp42 block: 66.9*; WT yeast gro inh: 27.6; NCF1 inh: -45.4; eIF4E-4G inh: -11.8; RBBP9 inh: -6.8

What do the screens show for `NC(=S)Nc1ccc(Cl)cc1Cl`?
14-3-3 Bad inh: -1.9; EBV gp42 block: 2.7; NCF1 inh: 7.5; eIF4E-4G inh: 5.3; RBBP9 inh: -8.2

Results for O=C(Nc1ccc(C(O)(C(F)(F)F)C(F)(F)F)cc1)c1ccc(Cl)c([N+](=O)[O-])c1 ?
14-3-3 Bad inh: -1.4; EBV gp42 block: -4.1; WT yeast gro inh: 73.8*; NCF1 inh: -14.3; eIF4E-4G inh: 22.4; RBBP9 inh: -15.7

How did Nc1ccc2nc3c(=O)n(CCc4ccccc4)c(=O)[nH]c3nc2c1 do in these assays?
14-3-3 Bad inh: -13.8; EBV gp42 block: 173.5*; NCF1 inh: -12.8; eIF4E-4G inh: -2.0; RBBP9 inh: 3.6

Results for O=C(O)c1cnc2ccccc2n1 ?
14-3-3 Bad inh: 55.6; EBV gp42 block: -23.4; WT yeast gro inh: -14.2; NCF1 inh: -2.6; eIF4E-4G inh: 2.8; RBBP9 inh: -3.2

Results for CN(C)C(=S)Nc1nc2ccccc2s1 ?
14-3-3 Bad inh: -3.2; EBV gp42 block: -2.5; WT yeast gro inh: 73.8*; NCF1 inh: -10.7; eIF4E-4G inh: 2.9; RBBP9 inh: -3.3

What do the screens show for `COCCC1CCCCN1C(=O)c1cccc(OC2CCN(C3CCCC3)CC2)c1` (configuration not stated)?
14-3-3 Bad inh: -6.0; EBV gp42 block: -0.3; WT yeast gro inh: -7.8; NCF1 inh: -6.0; eIF4E-4G inh: -1.4; RBBP9 inh: 2.3

What do the screens show for `CN(C)c1ccc2c3c(cccc13)C(=O)N(c1ccccc1)C2=O`?
14-3-3 Bad inh: -4.0; EBV gp42 block: 102.0*; WT yeast gro inh: -10.3; NCF1 inh: -25.2; eIF4E-4G inh: 0.4; RBBP9 inh: -6.5

Results for Fc1ccc(-c2cnc3n2CCCCC3)cc1 ?
14-3-3 Bad inh: -2.5; EBV gp42 block: -11.9; WT yeast gro inh: 7.0; NCF1 inh: -4.0; eIF4E-4G inh: -3.0; RBBP9 inh: -3.9

Results for CCOC(=O)c1c(C)oc2ccc(OC(=O)c3cccs3)cc12 ?
14-3-3 Bad inh: -0.3; EBV gp42 block: -4.3; WT yeast gro inh: 67.9*; NCF1 inh: -5.5; eIF4E-4G inh: 0.1; RBBP9 inh: -4.9

Results for Cc1ccc(/C=C/C2=NN(Cc3ccccc3Cl)C(=O)CC2)cc1 ?
14-3-3 Bad inh: -4.8; EBV gp42 block: -8.6; WT yeast gro inh: 59.3*; NCF1 inh: -22.2; eIF4E-4G inh: 2.8; RBBP9 inh: -1.1

How did O=C(CSc1nnc(NC(=O)c2ccco2)s1)Nc1ccc2c(c1)OCCO2 do in these assays?
14-3-3 Bad inh: 5.4; EBV gp42 block: -4.1; WT yeast gro inh: 2.9; NCF1 inh: -9.2; eIF4E-4G inh: 4.4; RBBP9 inh: -1.1

How did c1csc(C(c2nnnn2C2CCCC2)N2CCOCC2)c1 (configuration not stated) do in these assays?
14-3-3 Bad inh: -3.8; EBV gp42 block: -21.9; WT yeast gro inh: 9.4; NCF1 inh: 7.0; eIF4E-4G inh: -5.7; RBBP9 inh: 0.4

What do the screens show for `CCOC(=O)N1CCC(N2CCN(S(=O)(=O)c3ccc([N+](=O)[O-])cc3)CC2)CC1`?
14-3-3 Bad inh: 18.5; EBV gp42 block: -6.8; NCF1 inh: 7.2; eIF4E-4G inh: -6.3; RBBP9 inh: -2.7

Results for Fc1ccccc1C1c2cccn2CCN1C(=S)Nc1ccc(Br)cc1 (configuration not stated) ?
14-3-3 Bad inh: -6.5; EBV gp42 block: -2.5; WT yeast gro inh: 62.5*; NCF1 inh: -28.1; eIF4E-4G inh: -0.2; RBBP9 inh: -4.8
